The full list was thinned out, with hits kept by preference.
Redox H2O2 prof: compounds producing H2O2 with reducing agent – biochemical, NIH compound library profiling, artefact control for MLSCN library redox annotation, primary screen. DTT-dependent redox cycling H2O2, phenol red/HRP absorbance; 100% = 100 µM peroxide control, 0% = buffer. activation, % at 10 µM. actives 0.03% (n = 200,000). AID 878, 2007;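 active means activation of at least 50% relative to the plate's high and low controls in the primary single-dose screen; inactive means activation below 50%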;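 further: compound incubated with DTT at 0.8 mM final as the reducing agent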
MPTP inh: mitochondrial permeability transition pore inhibitors, primary screen, biochemical, isolated mouse mitochondria, absorbance. Ca2+ swelling absorbance, 30 min. actives 1.4% (n = 360,000). inhibition, % at 10 µM;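 active means inhibition of 50% or more, scaled per plate between neutral and stimulator controls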
T cruzi repl: inhibitors of intracellular T. cruzi growth, primary screen, luminescence, NIH3T3 host cells; T. cruzi beta-gal in NIH3T3, 90 h; actives 1.4% (n = 300,000); inhibition, % (no concentration beside the values);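 active means mean inhibition across valid replicates above about 55%, limit read from the data; inconclusive means mean below that limit but half or more replicates reach it; inactive means mean below it, under half of replicates reach it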;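 further: signal also drops with host cell toxicity which is not excluded here; higher percent means less beta-gal luminescence so fewer parasites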
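compound dosing = single 50 nL compound addition per well in DMSO | material = NIH/3T3 host cells with β-galactosidase reporter T. cruzi | input = 5,000 host fibroblasts per well | timing = ≥90 h infection period, 3 h prior cell attachment | read-out basis = percent inhibition of parasite-derived β-gal signal | detection = GalScreen β-gal luminescence, detergent lysis, 60 min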
Lmaj promast: Leishmania major promastigote growth inhibition, primary screen; Leishmania major promastigotes, resazurin fluorescence viability; AID 1063, 2008; inhibition, % at 10 µM; actives 9% (n = 200,000); in the data active means inhibition above about 50%;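 further: promastigotes grown with compound for 44 hours at 28 °C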
Hep lipid drop: inhibitors of hepatocyte lipid droplet formation, primary screen, imaging, high-throughput imaging, BODIPY stain; inhibition, % at 6.5 µM; AML12 mouse hepatocytes, oleate lipid droplets; actives 0.4% (n = 240,000);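 active means lipid droplet intensity inhibited by at least 50%, with more than 500 cells counted; inconclusive means wells with under 300 cells, treated as cytotoxic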
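Test system: AML12 mouse liver cells; schedule: overnight exposure; technique: high-content imaging of BODIPY-stained droplets and DAPI nuclei; read-out: % inhibition of corrected integrated BODIPY droplet signal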
MPTP counter: fluorescence retest of MPTP screen hits in isolated mitochondria, single concentration; shares compounds with MPTP inh; membrane potential, Rhodamine 123 fluorescence; inhibition, % at 10 µM; actives 78% (n = 5,000); AID 624504, 2012; in the data active means inhibition above about 22%
MPTP swell DR: mitochondrial permeability transition pore inhibitors, dose response, biochemical, absorbance, uHTS hits | actives 58% (n = 780) | isolated mitochondria swelling | shares compounds with MPTP inh | IC50, µM; in the data active means IC50 below about 20 µM
MPTP counter DR: fluorescent counter-screen in isolated mitochondria, dose response, counter-screen for MPTP inhibitor project, biochemical, fluorescence, uHTS hits; shares compounds with MPTP inh; isolated mitochondria counterscreen, fluorescence read-out; IC50, µM; actives 49% (n = 780); in the data active means IC50 below about 80 µM
Numbers stand for hits; 0 = inactive; ? = inconclusive; - = no result shown.

SMILES	Redox H2O2 prof	MPTP inh	T cruzi repl	Lmaj promast	Hep lipid drop	MPTP counter	others
O=C(/C=C/c1cccc([N+](=O)[O-])c1)NCCSCc1ccc(Cl)cc1	0	51	0	0	0	64
Cn1c(C(C#N)C(=O)c2sc3ccccc3c2Cl)nc2ccccc21 (stereo not drawn)	0	0	0	0	-	-
CCOc1ccc2nc(N3C(=O)/C(=C/c4ccc(Cl)cc4)NC3=S)sc2c1	0	92.4	0	0	0	0
O/N=C\c1ccccc1Oc1ccc(F)cc1	0	0	0	0	0	-
CC(=O)Nc1cccc(-c2ccnc3c2CC(C(=O)NCc2ccc(N4CCN(C)CC4)cc2)O3)c1 (stereo not drawn)	-	0	-	-	-	-
CC1(c2cccc(Br)c2)NC(=O)N(CC(=O)Nc2ccc3c(c2)OCCO3)C1=O (stereo not drawn)	-	0	-	-	-	-
O=C(NC(NNc1ccc([N+](=O)[O-])cc1)(C(F)(F)F)C(F)(F)F)c1ccccc1Cl	0	90	0	0	-	84
O=C1CN(C(=O)CNCc2ccccc2)c2ccccc2N1	-	0	0	-	0	-
CC(=O)Nc1ccc2nc(NC(=O)COc3ccccc3C)sc2c1	0	0	0	0	0	-
Cc1ccc(NC(=O)Cc2ccccc2Cl)cc1S(=O)(=O)N(C)C	0	0	0	0	0	-
COc1cccc(-c2cnc(C(O)c3ccc(-c4ccccc4)cc3)[nH]2)c1 (stereo not drawn)	-	0	-	-	-	-
O=C(NC(CO)C(O)c1ccc([N+](=O)[O-])cc1)C(Cl)Cl (stereo not drawn)	0	-	0	0	0	-
O=C(c1cnn2c(C(F)(F)F)cc(-c3cccs3)nc12)N1CCOCC1	0	0	0	0	0	-
COc1c(Br)cc([N+](=O)[O-])c(OC)c1C(=O)NC(=O)Nc1cc(Cl)cc(Cl)c1	-	83.4	0	-	0	85.4
Fc1ccc(-c2nc(-c3cccs3)[nH]c2-c2ccc(F)cc2)cc1	0	77.4	?	98.6	0	73.5
c1ccc(C(c2nnnn2Cc2ccco2)N2CCN(C3CCCC3)CC2)cc1 (stereo not drawn)	0	0	0	0	0	-
CCCCc1ccc(N/C(N)=N/c2nc(C)cc(C)n2)cc1	-	87	75	-	0	89
COc1ccc2[nH]c3c(NCCCOC(C)C)ncnc3c2c1	-	0	0	-	0	-
O=[N+]([O-])c1cc(Cl)cc(/C=N/Nc2nc3ccccc3s2)c1O	0	77.8	0	0	0	78.2
COc1ccc(NS(=O)(=O)c2ccc(C(=O)N3CCCCCC3)cc2)cc1	-	54	-	-	-	57
O=C(Nc1cccc(Cl)c1)Nc1cc(S(=O)(=O)N2CCCCC2)ccc1Cl	0	84	55	0	0	63
O=C(NCCN1CCC(n2c(=O)[nH]c3ccccc32)CC1)c1ccc(F)cc1Cl	-	0	-	-	-	-
CC(C)n1nc(Cc2cccc3ccccc23)c(C#N)c1N	-	0	0	-	-	-
O=C(CN1C(=O)NC2(CCCc3ccccc32)C1=O)N1CCCCC1 (stereo not drawn)	-	0	0	-	-	-
O=c1[nH]ncn1-c1ccc(Br)cc1	0	0	0	0	0	-
SMILES	Redox H2O2 prof	MPTP inh	T cruzi repl	Lmaj promast	Hep lipid drop	MPTP counter	others
CCCS(=O)(=O)NC(=O)C1(C)CCN(C(=O)c2snnc2C)C1 (stereo not drawn)	-	0	-	-	-	-
Cc1cc(C(=O)Nc2ccc(Nc3ccccc3)cc2)ccc1[N+](=O)[O-]	-	0	0	-	0	-
CC(C)(C)NC(=O)NC(=O)COC(=O)c1cccc(NS(=O)(=O)c2ccc(F)c(F)c2)c1	0	0	0	0	0	-
COc1ccc(-c2nc3ccc(C)cn3c2NCc2ccccc2)cc1SC1CCCCC1	-	97.5	62.6	-	-	95.5
CSc1nc2ccc(NS(=O)(=O)c3ccc(Cl)s3)cc2s1	0	87	0	0	0	77
CN(C(=O)CSc1nc2[nH]ncc2c(=O)[nH]1)c1ccccc1	-	0	0	-	-	-
COc1ccc(CCNC(=S)Nc2ccc(OC)cc2)cc1	0	0	0	0	0	-
Cc1ccccc1NC(=O)NCc1ccccn1	-	0	-	-	-	-
C[C@@H]1CN([C@H](C)CO)C(=O)CCCn2cc(nn2)CO[C@H]1CN(C)S(=O)(=O)c1ccc2ccccc2c1	-	0	-	-	-	-
Cc1sc2ncnc(NCC3COc4ccccc4O3)c2c1C (stereo not drawn)	0	100	0	0	0	95
O=S(=O)(NC1c2cccc3cccc(c23)C1N1CCNCC1)c1ccc(Cl)cc1 (stereo not drawn)	0	81	0	100	0	0	MPTP swell DR=3.2;MPTP counter DR=0
Cn1nc(CC(=O)Nc2cccc3ncccc23)c2ccccc2c1=O	0	86	0	0	-	25
CC(C)c1noc2ncc(C(=O)c3cc(Cl)cc(Cl)c3O)cc12	0	94	0	0	0	105
Cn1ncc(Cl)c1C(=O)NC(=S)Nc1sc2c(c1C#N)CCCCC2	0	90	0	0	-	0	MPTP swell DR=0;MPTP counter DR=<2.5
Cc1ccc(C)n1NC(=O)c1ccccc1O	0	77.5	0	0	-	58.0
COc1ccccc1NS(=O)(=O)c1cccc(NC(=O)Nc2cccc(Cl)c2)c1	0	81.2	62.2	99.9	0	75.6
CCCCc1nc(SCC(=O)N2CCOCC2)c2c(=O)n(C)c(=O)n(C)c2n1	-	0	0	-	0	-
CCC(=O)N1CCc2cc(Br)cc(S(=O)(=O)NCCCN(CC)Cc3ccccc3)c21	-	0	0	-	0	-
CN(Cc1ccnc2ccccc12)C(=O)C1CCC(=O)N(Cc2ccccc2F)C1 (stereo not drawn)	-	0	0	-	0	-
CC1(C)CC(NC(=O)c2cccc(S(=O)(=O)N(Cc3ccccc3)c3ccccc3)c2)CC(C)(C)N1	-	82.6	0	-	-	0	MPTP swell DR=9.49;MPTP counter DR=0
CCCC(C)(C)C(=O)N1CCC1(C)C(=O)Nc1cccc2ccccc12 (stereo not drawn)	-	0	-	-	-	-
O=c1c(C(c2ccccc2)c2c(O)sc3ccccc3c2=O)c(O)sc2ccccc12	0	68	0	0	0	71
COC(=O)c1cc(NC(=S)Nc2cc(Cl)cc(Cl)c2)cc(C(=O)OC)c1	0	83	0	0	0	75
CCCCCCCCC(=O)NC(NC(=S)N1CCOCC1)C(Cl)(Cl)Cl (stereo not drawn)	0	88	0	0	0	86
COc1ccc(-c2nc(CCNC(=O)c3cccs3)cs2)cc1	0	64	0	0	0	0	MPTP swell DR=0;MPTP counter DR=47
Clc1c(Cl)c(Cl)c2n[nH]nc2c1Cl	-	72	0	-	0	77
COC(=O)C1=NN(C(=O)c2cccc(Br)c2)C(O)(c2ccc(Cl)cc2)C1 (stereo not drawn)	0	66.6	0	0	0	73.2
